In general, Ki refers to the equilibrium dissociation constant of an inhibitor or competing ligand from its target. A lower Ki goes with tighter binding.

Data set [1] addresses 20S constitutive proteasome CT-L (β5) (Homo sapiens, UniProt P20618+P28074). Briefly: In vitro proteasome activity assay, constitutive proteasome CT-L activity. Format: biochemical.
Data set [2] concerns MYCN2 neuroblastoma cells. Briefly: Cell viability assay. The conditions noted are these: MTS; for effect on viability of MYCN2 cells: highest concentration tested (1 μM), 24 h exposure. Format: cell-based, human. In outline: (§1)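 Cells plated overnight in RPMI with 10% heat-inactivated FBS, penicillin (100 U/ml) and streptomycin (100 μg/ml), at 37 °C in humidified 5% CO2. […] MTS read-out by absorbance at 490 nm. Two experiments, each in triplicate wells (n=6); viability averaged relative to untreated cells.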

Data set [3] concerns SK-N-SH neuroblastoma cells. In words: Cell viability assay. Format: cell-based, human. The settings on record: MTS; for effect on viability of SK-N-SH cells: highest concentration tested (1 μM), 24 h exposure. In outline: as §1
The target in data set [4] is immunoproteasome C-L (β1) (Homo sapiens, UniProt P28065). Briefly: In vitro proteasome activity assay, immunoproteasome C-L activity. The settings on record: for effect on C-L activity of the immunoproteasome: at ≤10 μM. Format: biochemical.
The test system of data set [5] is SK-N-Be(2)c neuroblastoma cells. Briefly: Cell viability assay. The conditions noted are these: highest concentration tested (1 μM), 24 h exposure, MTS. Format: cell-based, human. The method in brief: as §1
For data set [6], the target named is immunoproteasome CT-L (β5) (Homo sapiens, UniProt P20618+P28062). Briefly: In vitro proteasome activity assay, immunoproteasome CT-L activity. Format: biochemical. The conditions noted are these: for change of CT-L activity of the immunoproteasome on inhibition of T-L activity: Fig. S1; for effect on CT-L activity of the immunoproteasome: at ≤10 μM.
The target in data set [7] is 20S constitutive proteasome T-L (β2) (Homo sapiens, UniProt P49720+Q99436). Briefly: In vitro proteasome activity assay, constitutive proteasome T-L activity. Format: biochemical.
The target in data set [8] is immunoproteasome T-L (β2) (Homo sapiens, UniProt P40306+P49720). Briefly: In vitro proteasome activity assay, immunoproteasome T-L activity. Format: biochemical.
The target of data set [9] is 20S constitutive proteasome C-L (β1) (Homo sapiens, UniProt P28072+Q99436). Briefly: In vitro proteasome activity assay, constitutive proteasome C-L activity. Format: biochemical.

`CC(C)[C@H](NC(=O)c1cnccn1)C(=O)N[C@H]1CSCCNC(=O)/C=C/[C@H](C)NC1=O` [Compound 6, N-((S)-3-Methyl-1-(((8S,11R,E)-8-methyl-5,10-dioxo-1-thia-4,9-diazacyclododec-6-en-11-yl)amino)-1-oxobutan-2-yl)pyrazine-2-carboxamide]: the Ki in data set [1] is 1.22 µM; in [4], > 10 µM; in data set [6], > 10 µM; in [7], 0.92 µM; in data set [8], 0.75 µM; in data set [9], > 10 µM. Moreover, the “effect on viability of MYCN2 cells” value in data set [2] is listed as “minimal effects”. Also, the “effect on viability of SK-N-SH cells” value in data set [3] is given as “minimal effects”. Also, the “effect on C-L activity of the immunoproteasome” value (shortened to “effect on C-L activity”) in data set [4] was “no effect”. For the same compound, the “effect on viability of SK-N-Be(2)c cells” value in data set [5] is recorded as “minimal effects”. Also, the “change of CT-L activity of the immunoproteasome on inhibition of T-L activity” value in data set [6] is on record as “stimulate the CT-L activity”. Also, the “effect on CT-L activity of the immunoproteasome” value (“effect on CT-L activity” below) in [6] is reported as “no effect”.
Turning to `CCCCCCCCCCCCNC(=O)N[C@H](C(=O)N[C@H]1CSCCNC(=O)/C=C/[C@H](C)NC1=O)C(C)C` [Compound 1, (S)-2-(3-Dodecylureido)-3-methyl-N-((8S,11R,E)-8-methyl-5,10-dioxo-1-thia-4,9-diazacyclododec-6-en-11-yl)butanamide], the Ki in [1] was 0.28 µM; in data set [4], > 10 µM; in data set [6], > 10 µM; in data set [7], 1.76 µM; in data set [8], 1.39 µM; in data set [9], > 10 µM. For the same compound, in [4], the “effect on C-L activity” value is reported as “no effect”. The “effect on CT-L activity” value in data set [6] is recorded as “no effect”.
For the compound `CC(C)Cc1ccc([C@H](C)C(=O)N[C@H](C(=O)N[C@H]2CSCCNC(=O)/C=C/[C@H](C)NC2=O)C(C)C)cc1` [Compound 5, (S)-2-((S)-2-(4-Isobutylphenyl)propanamido)-3-methyl-N-((8S,11R,E)-8-methyl-5,10-dioxo-1-thia-4,9-diazacyclododec-6-en-11-yl)butanamide], the Ki was 0.91 µM in data set [1]; > 10 µM in data set [4]; > 10 µM in data set [6]; 1.07 µM in [7]; 0.74 µM in data set [8]; > 10 µM in [9]. Besides, in [2], the “effect on viability of MYCN2 cells” value is given as “minimal effects”. In addition, the “effect on viability of SK-N-SH cells” value in data set [3] was “minimal effects”. Moreover, the “effect on C-L activity” value in data set [4] is recorded as “no effect”. Besides, in [5], the “effect on viability of SK-N-Be(2)c cells” value is “minimal effects”. Moreover, in data set [6], the “change of CT-L activity of the immunoproteasome on inhibition of T-L activity” value is recorded as “stimulate the CT-L activity”. Moreover, the “effect on CT-L activity” value in data set [6] is “no effect”.
On to `CC(C)C[C@H](NC(=O)[C@H](Cc1ccccc1)NC(=O)c1cnccn1)B(O)O` [BTZ, bortezomib, reference compound], for which, in [2] (at 0.1–1 μM, 24 h), the “cytotoxic effect in MYCN2 cells” value was “strong cytotoxic effects”. Further, the “cytotoxic effect in SK-N-SH cells” value in data set [3] (at 0.1–1 μM, 24 h) is recorded as “strong cytotoxic effects”.

Values taken from PMC5920785 (Bioorganic & medicinal chemistry, 2017).
